Data from paper PMC4757811 (Biochemistry, 2015).

What was measured:
NIH-3T3 cells [1] = experiment: Anchored growth of stable NIH-3T3 cells; type: cell-based; conditions: NIH-3T3 stable cells, 20 000 cells plated in duplicate; hemocytometer
Procedure, shortened: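 NIH-3T3 lines stably expressing wild-type or mutant Brk were made by MSCV-PIG retroviral infection with 8 µg/mL Polybrene. Selection used puromycin (2 µg/mL) from 48 h postinfection, and lines with equivalent GFP expression were used. Cells (20 000) were plated in duplicate in 12-well plates. At each time point over several days they were trypsinized and counted by hemocytometer. Representative of three experiments; standard deviations shown.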

β-catenin = β-catenin phosphorylation and binding, immunoprecipitation from 293T cells; type: cell-based; conditions: 293T cells coexpressing β-catenin; for binding to β-catenin (in words): Flag antibody; for phosphorylation of β-catenin (in words): anti-phosphotyrosine; for binding and phosphorylation of β-catenin (in words): compared to wild-type Brk
Procedure, shortened: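 Flag-tagged β-catenin was coexpressed with Flag-Brk (wild-type or mutant) in 293T cells by PEI transfection, and lysates were made 48 h later in RIPA buffer. Lysate (1 mg/mL) was precleared on protein G agarose (1 h, 4 °C), incubated with 1 µg anti-β-catenin (1 h, 4 °C), then captured on protein G for 4 h at 4 °C. After three RIPA washes, SDS elution and blotting, membranes were probed with anti-phosphotyrosine and anti-β-catenin, then reprobed with anti-Flag for Brk association.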

Erk1/2 [2] = type: cell-based; conditions: 293T cells, serum starved, 10 ng/mL EGF for 2.5 min
Procedure, shortened: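 293T cells were PEI-transfected with Flag-Brk (wild-type or mutant) and serum-starved overnight. They were then stimulated with 10 ng/mL EGF for 2.5 min, lysed in RIPA buffer with inhibitors, and resolved by SDS-PAGE on PVDF. Blots were probed for phospho-Erk1/2 (Thr202/Tyr204), total Erk1/2 and Flag.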

Erk1/2 [3] = experiment: Erk1/2 phosphorylation in 293T cells, Western blot; type: cell-based; conditions: not serum starved
Procedure, shortened: (§1)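 293T cells (1×10^6) transfected 24 h after plating with Flag-tagged wild-type or mutant Brk using polyethylenimine. Lysed 48 h post-transfection in RIPA buffer (pH 7.5) with protease and phosphatase inhibitors, then SDS-PAGE and PVDF blotting.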

p130Cas = experiment: Cas phosphorylation in 293T cells, Western blot; type: cell-based; conditions: 293T cells cotransfected with Brk and Cas
Procedure, shortened: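 293T cells were cotransfected with V5-His-tagged p130Cas and Flag-tagged wild-type or mutant Brk using polyethylenimine, then harvested 48 h later in RIPA buffer with inhibitors. Lysates were analysed by SDS-PAGE and PVDF Western blotting. Probes were anti-phospho-p130Cas (Tyr249), anti-p130Cas and anti-Flag.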

MCF-10a cells = experiment: Growth of stable MCF-10a cells; type: cell-based; conditions: MCF-10a stable cells; compared to Brk WT
ErbB2 = ErbB2 interaction, co-immunoprecipitation; type: binding; conditions: 293T cells cotransfected with ErbB2 and Brk; ErbB2 immunoprecipitated
Procedure, shortened: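 Flag-tagged wild-type or mutant Brk and full-length ErbB2 were co-transfected into 293T cells with polyethylenimine (8 μL per μg DNA in 150 mM NaCl), 24 h after plating. Cells were lysed at 48 h in RIPA buffer with protease/phosphatase inhibitors. Lysate (1 mg/mL) was precleared on protein G agarose, then taken with 1 μg anti-ErbB2 (1 h, 4 °C) and protein G (4 h, 4 °C). After washing, blots were probed with anti-ErbB2 and anti-Flag.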

STAT3 = STAT3 phosphorylation in 293T cells, Western blot; type: cell-based; conditions: compared to control cells or wild-type Brk
Procedure, shortened: as §1

NIH-3T3 cells [4] = experiment: Nonanchored growth of stable NIH-3T3 cells; type: cell-based; conditions: NIH-3T3 stable cells, low attachment plates, day 6, triplicate
Procedure, shortened: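 NIH-3T3 lines stably expressing Brk were made by retrovirus with puromycin selection and matched for GFP expression. Cells (20 000) were seeded in triplicate in 24-well low-attachment plates. On day 6 they were centrifuged, resuspended in trypsin and counted by hemocytometer. Representative of two experiments; standard deviations shown.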

Akt and Erk1/2 = Akt and Erk1/2 activation in SkBr3 cells; type: cell-based; conditions: SkBr3 breast cancer cells
SkBr3 cells = experiment: Growth of stable SkBr3 cells; type: cell-based
Akt = Akt phosphorylation in 293T cells, Western blot; type: cell-based; conditions: phospho-Akt (Ser473)
Procedure, shortened: as §1

## P450L: Brk mutant, C-terminal tail adjacent to the inhibitory tyrosine, identified in pancreatic cancer
NIH-3T3 cells [1]
  anchored cell growth (in words): did not survive past Day 6

## L16F: Brk mutant, SH3 domain, identified in clear cell renal cell carcinoma
β-catenin
  binding to β-catenin (in words): decreased interaction with the protein
  phosphorylation of β-catenin (in words): not able to phosphorylate β-catenin
Erk1/2 [2]
  Erk1/2 phosphorylation after EGF stimulation (in words): no appreciable difference between wild-type and L16F Brk following stimulation with EGF
Erk1/2 [3]
  Erk1/2 phosphorylation (in words): increased phosphorylation of Erk1/2 compared to wild-type Brk
p130Cas
  expression of Brk upon coexpression with Cas (in words): decreased expression
  phosphorylation of Cas (in words): decreased phosphorylation of Cas
MCF-10a cells
  proliferation (in words): reduced proliferation relative to wild-type Brk
ErbB2
  interaction with ErbB2 (in words): increased interaction with ErbB2 compared to wild-type Brk

## V253M: Brk mutant, kinase domain, identified in head and neck squamous cell carcinoma
STAT3
  phosphorylation of STAT3 (in words): decrease in phosphorylation of STAT3

## R131L: Brk mutant, SH2 domain, found in gastric cancer
β-catenin
  binding and phosphorylation of β-catenin (in words): greater binding and phosphorylation of β-catenin as compared to wild-type Brk
p130Cas
  phosphorylation of Cas (in words): greater phosphorylation of Cas compared to wild-type Brk

## WT: Flag-tagged wild-type full length Brk (PTK6)
NIH-3T3 cells [4]
  nonanchored cell growth (in words): increase in nonanchored growth
NIH-3T3 cells [1]
  anchored cell growth (in words): increased cell growth compared to empty vector cells

## L343F: Brk mutant, kinase domain, identified in cutaneous squamous cell carcinoma
β-catenin
  binding and phosphorylation of β-catenin (in words): greater binding and phosphorylation of β-catenin as compared to wild-type Brk
Akt and Erk1/2
  activation of Akt and Erk1/2 (in words): increased activation of both Akt and Erk1/2
p130Cas
  phosphorylation of Cas (in words): greater phosphorylation of Cas compared to wild-type Brk
SkBr3 cells
  anchored or nonanchored cell growth (in words): no increase in anchored or nonanchored cell growth

## N317S: Brk mutant, kinase domain, identified in ovarian carcinoma
β-catenin
  binding to β-catenin (in words): bound normally to β-catenin
  phosphorylation of β-catenin (in words): unable to phosphorylate the protein
Akt
  Akt phosphorylation (in words): still phosphorylated
Erk1/2 [3]
  Erk1/2 phosphorylation (in words): still phosphorylated
STAT3
  phosphorylation of STAT3 (in words): decrease in phosphorylation of STAT3
